Assays:
[1] = system: Human alphaherpesvirus 1; test: Antiviral activity against acyclovir-sensitive HSV1 KOS isolate replication in african green monkey Vero cells by plaque reduction assay; format: functional, organism-based; details: Human alphaherpesvirus 1, Vero
Summary of the method: (§1)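 HSV-1 was grown and assayed by plaque reduction in Vero cell monolayers in MEM with 10% FCS. Drug was diluted in MEM–10% FCS from a 100 mM PBS stock, and IC50 was read from the plaque counts. KOS-M was derived from KOS by 3 weeks of passage in 13 μM ACV.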

[2] = system: Human betaherpesvirus 5; test: Antiviral activity against ganciclovir-resistant HCMV3 isolate replication in HFF cells by plaque reduction assay; format: functional, organism-based; details: Human betaherpesvirus 5, HFF
Summary of the method: (§2)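 Plaque reduction run as a modified, simplified micro-culture, cell-associated immediate-early assay on human foreskin fibroblast monolayers (passage 15–30) in MEM with 10% FCS. Drug was diluted in MEM–10% FCS from a 100 mM PBS stock. IC50 came from Probit analysis. Strain HCMV-3res carries the UL97 C603W mutation. U405 is a clinical isolate from a pediatric stem cell transplant recipient.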

[3] = system: Human betaherpesvirus 5; test: Antiviral activity against ganciclovir-resistant HCMV U405 isolate replication in HFF cells by plaque reduction assay; format: functional, organism-based; details: Human betaherpesvirus 5, HFF; summary of the method: as §2
[4] = system: Human alphaherpesvirus 1; test: Antiviral activity against acyclovir-sensitive HSV1 L177 isolate replication in african green monkey Vero cells by plaque reduction assay; format: functional, organism-based; details: Human alphaherpesvirus 1, Vero; summary of the method: as §1
[5] = system: Human alphaherpesvirus 1; test: Antiviral activity against acyclovir-resistant HSV1 KOS-M isolate replication in african green monkey Vero cells by plaque reduction assay; format: functional, organism-based; details: Human alphaherpesvirus 1, Vero; summary of the method: as §1
[6] = system: Human alphaherpesvirus 1; test: Antiviral activity against acyclovir-resistant HSV1 L182 isolate replication in african green monkey Vero cells by plaque reduction assay; format: functional, organism-based; details: Human alphaherpesvirus 1, Vero; summary of the method: as §1
[7] = system: Human betaherpesvirus 5; test: Antiviral activity against ganciclovir-sensitive HCMV1 isolate replication in HFF cells by plaque reduction assay; format: functional, organism-based; details: Human betaherpesvirus 5, HFF; summary of the method: as §2
[8] = system: CEM-SS; test: Growth inhibition of human CEM-SS cells; format: cell-based
Summary of the method: (§3)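 Run at the National Cancer Institute (USA). The assay rests on HIV killing T4 lymphocytes. EC50 is the concentration protecting against virus cytopathic effect, and IC50 is 50% inhibition of cell growth. The therapeutic index is TI50 = IC50/EC50.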

[9] = system: Human immunodeficiency virus 1; test: Antiviral activity against HIV1 infected in human CEM-SS cells assessed as inhibition of virus-induced cytopathic effect by plaque reduction assay; format: functional, organism-based; details: Human immunodeficiency virus 1, CEM-SS; summary of the method: as §3
[10] = Therapeutic index, IC50 for human CEM-SS cells to EC50 for HIV1; format: cell-based; details: read-out: Ratio IC50/EC50; summary of the method: as §3
[11] = system: Human alphaherpesvirus 1; test: Antiviral activity against acyclovir-sensitive HSV1 K161 isolate replication in african green monkey Vero cells by plaque reduction assay; format: functional, organism-based; details: Human alphaherpesvirus 1, Vero; summary of the method: as §1
[12] = system: Human alphaherpesvirus 1; test: Antiviral activity against acyclovir-resistant HSV1 K143 isolate replication in african green monkey Vero cells by plaque reduction assay; format: functional, organism-based; details: Human alphaherpesvirus 1, Vero; summary of the method: as §1

O=C(O)P(=O)(O)O [FOSCARNET]
IC50 [1]: 125 µM | IC50 [2]: 67.5 µM | IC50 [3]: 400 µM | IC50 [4]: 64 µM | IC50 [5]: 112 µM | IC50 [6]: 46 µM

Nc1nc2c(ncn2COC(CO)CO)c(=O)[nH]1 [GANCICLOVIR]
IC50 [2]: 16.4 µM | IC50 [7]: 3.22 µM

CCCCCCCCCCCCCCCCCCOC[C@H](COP(=O)(O)C(=O)O)OP(=O)(O)OC[C@H]1O[C@@H](n2cc(C)c(=O)[nH]c2=O)C[C@@H]1N=[N+]=[N-]
IC50 [1]: 4.02 µM | IC50 [8]: 92.7 µM | EC50 [9]: 0.17 µM | IC50 [2]: 1.18 µM | IC50 [7]: 2.78 µM | IC50 [3]: 4.29 µM | IC50 [4]: 1.92 µM | IC50 [5]: 3.39 µM | selectivity ratio [10]: 454 | IC50 [11]: 2.27 µM | IC50 [6]: 1.87 µM | IC50 [12]: 4.59 µM

Nc1nc2c(ncn2COCCO)c(=O)[nH]1 [ACYCLOVIR]
IC50 [1]: 3.04 µM | IC50 [4]: 0.32 µM | IC50 [5]: 31.2 µM | IC50 [11]: 0.58 µM | IC50 [6]: 9.51 µM | IC50 [12]: 75.1 µM

Source: ChEMBL document CHEMBL1139254, “Synthesis and in vitro activities of a new antiviral duplex drug linking Zidovudine (AZT) and Foscarnet (PFA) via an octadecylglycerol residue” (Bioorg Med Chem, 2009)
